≈ marks a conversion by molar mass, not a printed value.
What was measured:
Klebsiella pneumoniae [1] = assay: Synergistic antibacterial activity against Klebsiella pneumoniae 729/1679 producing KPC-3 assessed as meropenem MIC at 4 ug/ml by broth microdilution method; format: functional; details: dose 4 µg/ml
Summary of the method: (§1)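 Broth microdilution per CLSI guidelines, using custom frozen panels. […] Each partner drug was also tested alone. MICs were run in triplicate and the modal value is reported.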

Acinetobacter baumannii [2] = assay: Synergistic antibacterial activity against Acinetobacter baumannii PR420 producing OXA-23/24/40 assessed as cefepime MIC at 4 ug/ml by broth microdilution method; format: functional; details: dose 4 µg/ml
Acinetobacter baumannii [3] = assay: Synergistic antibacterial activity against ADC deleted Acinetobacter baumannii assessed as cefepime MIC at 8 ug/ml by broth microdilution method; format: functional; details: dose 8 µg/ml
Klebsiella pneumoniae [4] = assay: Synergistic antibacterial activity against Klebsiella pneumoniae 1398/2291 producing KPC-3 assessed as meropenem MIC at 8 ug/ml by broth microdilution method; format: functional; details: dose 8 µg/ml; summary of the method: as §1
Acinetobacter baumannii [5] = assay: Synergistic antibacterial activity against Acinetobacter baumannii PR408 producing OXA-24/40 assessed as cefepime MIC at 4 ug/ml by broth microdilution method; format: functional; details: dose 4 µg/ml
Pseudomonas aeruginosa [6] = assay: Synergistic antibacterial activity against Pseudomonas aeruginosa 715 assessed as meropenem MIC at 4 ug/ml by broth microdilution method; format: functional; details: dose 4 µg/ml
Klebsiella pneumoniae [7] = assay: Synergistic antibacterial activity against Klebsiella pneumoniae 1354/2241 producing KPC-3 assessed as cefepime MIC at 4 ug/ml by broth microdilution method; format: functional; details: dose 4 µg/ml; summary of the method: as §1
Acinetobacter baumannii [8] = assay: Synergistic antibacterial activity against ADC deleted Acinetobacter baumannii transfected with pWH1266 OXA-23 assessed as meropenem MIC at 4 ug/ml by broth microdilution method; format: functional; details: dose 4 µg/ml
Klebsiella pneumoniae [9] = assay: Synergistic antibacterial activity against Klebsiella pneumoniae 1108/1989 producing KPC-3 assessed as meropenem MIC at 4 ug/ml by broth microdilution method; format: functional; details: dose 4 µg/ml; summary of the method: as §1
Pseudomonas aeruginosa [10] = assay: Synergistic antibacterial activity against Pseudomonas aeruginosa 839 assessed as meropenem MIC at 4 ug/ml by broth microdilution method; format: functional; details: dose 4 µg/ml
Acinetobacter baumannii [11] = assay: Synergistic antibacterial activity against Acinetobacter baumannii PR363 producing OXA-23 assessed as cefepime MIC at 8 ug/ml by broth microdilution method; format: functional; details: dose 8 µg/ml
Klebsiella pneumoniae [12] = assay: Synergistic antibacterial activity against Klebsiella pneumoniae 977/1916 producing KPC-3 assessed as cefepime MIC at 8 ug/ml by broth microdilution method; format: functional; details: dose 8 µg/ml
Klebsiella pneumoniae [13] = assay: Synergistic antibacterial activity against Klebsiella pneumoniae 761/1723 producing KPC-3 assessed as cefepime MIC at 4 ug/ml by broth microdilution method; format: functional; details: dose 4 µg/ml; summary of the method: as §1
Pseudomonas aeruginosa [14] = assay: Synergistic antibacterial activity against Pseudomonas aeruginosa 795 assessed as cefepime MIC at 8 ug/ml by broth microdilution method; format: functional; details: dose 8 µg/ml
Pseudomonas aeruginosa [15] = assay: Synergistic antibacterial activity against Pseudomonas aeruginosa 776 assessed as meropenem MIC at 4 ug/ml by broth microdilution method; format: functional; details: dose 4 µg/ml
Pseudomonas aeruginosa [16] = assay: Antibacterial activity against Pseudomonas aeruginosa 839 by broth microdilution method; format: functional
Klebsiella pneumoniae [17] = assay: Synergistic antibacterial activity against Klebsiella pneumoniae 776/1742 producing KPC-2 assessed as cefepime MIC at 8 ug/ml by broth microdilution method; format: functional; details: dose 8 µg/ml
Klebsiella pneumoniae [18] = assay: Synergistic antibacterial activity against Klebsiella pneumoniae 972/1910 producing KPC-3 assessed as meropenem MIC at 4 ug/ml by broth microdilution method; format: functional; details: dose 4 µg/ml
Klebsiella pneumoniae [19] = assay: Synergistic antibacterial activity against Klebsiella pneumoniae 935/1884 producing KPC-3 assessed as cefepime MIC at 4 ug/ml by broth microdilution method; format: functional; details: dose 4 µg/ml
Acinetobacter baumannii [20] = assay: Synergistic antibacterial activity against Acinetobacter baumannii PR359 producing OXA-23 assessed as meropenem MIC at 4 ug/ml by broth microdilution method; format: functional; details: dose 4 µg/ml
Klebsiella pneumoniae [21] = assay: Synergistic antibacterial activity against Klebsiella pneumoniae 11978 producing OXA-48 assessed as cefepime MIC at 8 ug/ml by broth microdilution method; format: functional; details: dose 8 µg/ml; summary of the method: as §1
Acinetobacter baumannii [22] = assay: Synergistic antibacterial activity against Acinetobacter baumannii PR440 producing OXA-23/24/40 assessed as cefepime MIC at 8 ug/ml by broth microdilution method; format: functional; details: dose 8 µg/ml
Acinetobacter baumannii [23] = assay: Synergistic antibacterial activity against Acinetobacter baumannii PR363 producing OXA-23 assessed as meropenem MIC at 4 ug/ml by broth microdilution method; format: functional; details: dose 4 µg/ml
Acinetobacter baumannii [24] = assay: Synergistic antibacterial activity against ADC deleted Acinetobacter baumannii transfected with pWH1266 OXA-23 assessed as meropenem MIC at 8 ug/ml by broth microdilution method; format: functional; details: dose 8 µg/ml
Summary of the method: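 Broth microdilution per CLSI guidelines in frozen panels. Test compound held at fixed 8 mg/L while the partner β-lactam concentration was increased. Run in triplicate; modal MIC reported.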

Escherichia coli [25] = assay: Antibacterial activity against Escherichia coli DH10B transfected with pBC SK (-) OXA-48 by broth microdilution method; format: functional
Klebsiella pneumoniae [26] = assay: Synergistic antibacterial activity against Klebsiella pneumoniae 761/1723 producing KPC-3 assessed as meropenem MIC at 4 ug/ml by broth microdilution method; format: functional; details: dose 4 µg/ml
Acinetobacter baumannii [27] = assay: Synergistic antibacterial activity against Acinetobacter baumannii PR476 producing OXA-24/40 assessed as meropenem MIC at 8 ug/ml by broth microdilution method; format: functional; details: dose 8 µg/ml
Escherichia coli [28] = assay: Synergistic antibacterial activity against Escherichia coli DH10B transfected with pBC SK (-) PDC-3 assessed as meropenem MIC at 4 ug/ml by broth microdilution method; format: functional; details: dose 4 µg/ml; summary of the method: as §1
Klebsiella pneumoniae [29] = assay: Antibacterial activity against Klebsiella pneumoniae jefferson 1775 producing OXA-48 by broth microdilution method; format: functional
Klebsiella pneumoniae [30] = assay: Synergistic antibacterial activity against Klebsiella pneumoniae 972/1910 producing KPC-3 assessed as cefepime MIC at 8 ug/ml by broth microdilution method; format: functional; details: dose 8 µg/ml
Bacteria = assay: Inhibition of bacteria ADC-7 assessed as half life using nitrocefin as substrate
Acinetobacter baumannii [31] = assay: Synergistic antibacterial activity against Acinetobacter baumannii PR319 producing OXA-23/24/40 assessed as meropenem MIC at 8 ug/ml by broth microdilution method; format: functional; details: dose 8 µg/ml
Klebsiella pneumoniae [32] = assay: Synergistic antibacterial activity against Klebsiella pneumoniae CAV 1543 producing OXA-48 assessed as cefepime MIC at 4 ug/ml by broth microdilution method; format: functional; details: dose 4 µg/ml
Klebsiella pneumoniae [33] = assay: Synergistic antibacterial activity against Klebsiella pneumoniae 1398/2291 producing KPC-3 assessed as meropenem MIC at 4 ug/ml by broth microdilution method; format: functional; details: dose 4 µg/ml; summary of the method: as §1
Pseudomonas aeruginosa [34] = assay: Synergistic antibacterial activity against Pseudomonas aeruginosa 715 assessed as meropenem MIC at 8 ug/ml by broth microdilution method; format: functional; details: dose 8 µg/ml
Klebsiella pneumoniae [35] = assay: Synergistic antibacterial activity against Klebsiella pneumoniae NY BS producing OXA-232 assessed as cefepime MIC at 8 ug/ml by broth microdilution method; format: functional; details: dose 8 µg/ml
Escherichia coli [36] = assay: Synergistic antibacterial activity against Escherichia coli DH10B transfected with pBC SK (-) KPC-3 assessed as cefepime MIC at 8 ug/ml by broth microdilution method; format: functional; details: dose 8 µg/ml
Acinetobacter baumannii [37] = assay: Synergistic antibacterial activity against Acinetobacter baumannii PR474 producing OXA-23/24/40 assessed as meropenem MIC at 8 ug/ml by broth microdilution method; format: functional; details: dose 8 µg/ml
Klebsiella pneumoniae [38] = assay: Synergistic antibacterial activity against Klebsiella pneumoniae 972/1910 producing KPC-3 assessed as meropenem MIC at 8 ug/ml by broth microdilution method; format: functional; details: dose 8 µg/ml

Row | SMILES | MIC (Klebsiella pneumoniae [1]) | MIC (Acinetobacter baumannii [3]) | MIC (Klebsiella pneumoniae [4]) | MIC (Acinetobacter baumannii [5]) | MIC (Klebsiella pneumoniae [7]) | MIC (Klebsiella pneumoniae [9]) | MIC (Pseudomonas aeruginosa [10]) | MIC (Acinetobacter baumannii [11]) | MIC (Klebsiella pneumoniae [12]) | MIC (Klebsiella pneumoniae [13]) | MIC (Pseudomonas aeruginosa [14]) | MIC (Pseudomonas aeruginosa [15]) | MIC (Pseudomonas aeruginosa [16]) | MIC (Klebsiella pneumoniae [17]) | MIC (Klebsiella pneumoniae [18]) | MIC (Klebsiella pneumoniae [19]) | MIC (Acinetobacter baumannii [20]) | MIC (Klebsiella pneumoniae [21]) | MIC (Acinetobacter baumannii [22]) | MIC (Acinetobacter baumannii [23]) | also measured
1 | N#C[C@@H]1CC[C@@H]2CN1C(=O)N2OS(=O)(=O)[O-].[Na+] | ≤ 0.12 µg/mL | 0.5 µg/mL | ≤ 0.12 µg/mL | 8 µg/mL | ≤ 0.12 µg/mL | ≤ 0.12 µg/mL | 1 µg/mL | 8 µg/mL | ≤ 0.12 µg/mL | ≤ 0.12 µg/mL | > 16 µg/mL | 16 µg/mL | > 16 µg/mL | 1 µg/mL | ≤ 0.12 µg/mL | 0.25 µg/mL | 4 µg/mL | 0.5 µg/mL | > 16 µg/mL | 4 µg/mL | MIC (Acinetobacter baumannii [2]): > 16 µg/mL; MIC (Pseudomonas aeruginosa [6]): 16 µg/mL; MIC (Acinetobacter baumannii [8]): 16 µg/mL; MIC (Acinetobacter baumannii [24]): 4 µg/mL; MIC (Escherichia coli [25]): > 16 µg/mL; MIC (Klebsiella pneumoniae [26]): ≤ 0.12 µg/mL; MIC (Acinetobacter baumannii [27]): 0.25 µg/mL; MIC (Escherichia coli [28]): ≤ 0.12 µg/mL; MIC (Klebsiella pneumoniae [29]): > 16 µg/mL; MIC (Klebsiella pneumoniae [30]): 0.25 µg/mL; T1/2 (Bacteria): 12 min; MIC (Acinetobacter baumannii [31]): > 16 µg/mL; MIC (Klebsiella pneumoniae [32]): 0.25 µg/mL; MIC (Klebsiella pneumoniae [33]): ≤ 0.12 µg/mL; MIC (Pseudomonas aeruginosa [34]): 16 µg/mL; MIC (Klebsiella pneumoniae [35]): 1 µg/mL; MIC (Escherichia coli [36]): ≤ 0.12 µg/mL; MIC (Acinetobacter baumannii [37]): 16 µg/mL; MIC (Klebsiella pneumoniae [38]): ≤ 0.12 µg/mL
2 | O=C(NNC(=O)[C@@H]1CC[C@@H]2CN1C(=O)N2OS(=O)(=O)O)[C@@H]1CCNC1 | 0.25 µg/mL | 0.5 µg/mL | ≤ 0.12 µg/mL | 16 µg/mL | ≤ 0.12 µg/mL | ≤ 0.12 µg/mL | ≤ 0.12 µg/mL | 8 µg/mL | ≤ 0.12 µg/mL | ≤ 0.12 µg/mL | ≤ 0.12 µg/mL | 16 µg/mL | 4 µg/mL (≈ 10.6 µM) | ≤ 0.12 µg/mL | ≤ 0.12 µg/mL | ≤ 0.12 µg/mL | > 16 µg/mL | ≤ 0.12 µg/mL | > 16 µg/mL | > 16 µg/mL | MIC (Acinetobacter baumannii [24]): > 16 µg/mL; MIC (Klebsiella pneumoniae [26]): ≤ 0.12 µg/mL; MIC (Acinetobacter baumannii [27]): 0.25 µg/mL; MIC (Escherichia coli [28]): ≤ 0.12 µg/mL; MIC (Klebsiella pneumoniae [29]): > 16 µg/mL; MIC (Klebsiella pneumoniae [30]): ≤ 0.12 µg/mL; T1/2 (Bacteria): 13 min; MIC (Acinetobacter baumannii [31]): > 16 µg/mL; MIC (Klebsiella pneumoniae [32]): ≤ 0.12 µg/mL; MIC (Klebsiella pneumoniae [33]): ≤ 0.12 µg/mL; MIC (Pseudomonas aeruginosa [34]): 0.5 µg/mL; MIC (Klebsiella pneumoniae [35]): ≤ 0.12 µg/mL; MIC (Escherichia coli [36]): ≤ 0.12 µg/mL; MIC (Acinetobacter baumannii [37]): > 16 µg/mL; MIC (Klebsiella pneumoniae [38]): ≤ 0.12 µg/mL

Source: ChEMBL document CHEMBL5247575 (J Med Chem, 2018)
